Results collected from several papers.
Each line is one published result; the experiments were not run side by side.
Target: Phosphatidylinositol 4,5-bisphosphate 3-kinase catalytic subunit gamma isoform (PIK3CG, Homo sapiens, UniProt P48736)

Compound	assay	setting	remaining binding [%]
O=C(Nc1cccnn1)N1CCC(=Cc2cccc(Oc3ccc(C(F)(F)F)cn3)c2)CC1	cell-free assay, competition with immobilised ligand	1 µM	100
CN(C)c1nccc(-c2cnc3ncccn23)n1	binding	1 µM	39
N#Cc1ccc(Nc2ccc3[nH]c(=O)[nH]c3c2)c(Cl)c1	cell-free assay, competition with immobilised ligand	1 µM	92
Nc1ncc2c(n1)-c1c([nH]c3ccc(C#CC4CC4)cc13)CCCC2	binding, competition with immobilised ligand	1 µM	77
O=C(c1ccc(Nc2ncc(Cl)c(-c3cc4ccccc4s3)n2)cc1)N1CCC(N2CCCC2)CC1	binding, competition with immobilised ligand	1 µM	87
COc1cnc(Nc2cccc(S(N)(=O)=O)c2)nc1N1CCN(c2ccccc2)C(=O)C1	binding, competition with immobilised ligand	1 µM	34
N[C@H]1CCN(c2nccc(-c3cnn4ncccc34)n2)C1	binding	1 µM	100
O=C(NCCCN1CCOCC1)c1ccc(Nc2nccc(-c3cc4ccccc4s3)n2)cc1	binding, competition with immobilised ligand	1 µM	20
CCCCN(CCCC)C(=O)CN1C[C@H](c2cc(OC)c3c(c2)OCO3)[C@@H](C(=O)O)[C@@H]1CC(C)(C)CCC	cell-free assay, competition with immobilised ligand	1 µM	76.9
CN(c1nccc(-c2cnn3ncccc23)n1)C1CC1	binding	1 µM	100
O=C(NCC1CCOCC1)c1n[nH]cc1NC(=O)c1c(F)cccc1F	binding, competition with immobilised ligand	1 µM	100
C[C@@H](c1cccc(C#N)c1)n1cc(Cl)cc(C(N)=O)c1=N	cell-free assay, competition with immobilised ligand	1 µM	100
F[C@@H]1CCN(c2nccc(-c3cnn4ncccc34)n2)C1	binding	1 µM	100
C=CC(=O)N1CCC(C(=O)NCC(=O)N2CCN(c3nc(-c4cnc(N)nc4C(F)F)nc(N4CCOCC4)n3)CC2)CC1	binding, competition with immobilised ligand	1 µM	0.1
CC1CCCN1c1nccc(-c2cnn3ncccc23)n1 (stereo not drawn)	binding	1 µM	100
CCN1CCN(Cc2ccc(C(=O)Nc3ccc(C)c(Oc4ccc5c(c4)CC(=O)N5)c3)cc2C(F)(F)F)CC1	binding, competition with immobilised ligand	1 µM	93
CC(C)CC(=O)N1CCc2nc(-c3ccc(Br)cc3)nc(N(C)Cc3ccccc3)c2C1	cell-free assay, competition with immobilised ligand	0.1 µM	100
CN(C)c1ncc(F)c(-c2cnn3ncccc23)n1	binding	1 µM	90
c1cncc(-c2cccc(Nc3nccc(NC4CCCCC4)n3)c2)c1	binding, competition with immobilised ligand	10 µM	69
O=C(O)[C@@H]1[C@@H](Cn2nnc3ccccc3c2=O)CC[C@H]1C(=O)c1ccc(OCCC2CCOCC2)cc1	cell-free assay, competition with immobilised ligand	1 µM	100
CC(C)(C)c1ccc(-c2nc(CBr)nn2-c2cccc(O)c2)cc1	cell-free assay, competition with immobilised ligand	10 µM	94
O=C(c1ccc(Nc2ncc(Cl)c(-c3ccc(Cl)s3)n2)cc1)N1CCC(N2CCCC2)CC1	binding, competition with immobilised ligand	1 µM	90
C[C@@]1(Cc2ccc(C#N)cc2)C(=O)N(c2cc(Cl)cc(Cl)c2)c2ncc(C(=O)NC3(c4nc(C5CCC5)no4)CC3)n21	cell-free assay, competition with immobilised ligand	1 µM	95
C[C@@H]1CCN(c2nccc(-c3cnn4ncccc34)n2)C1	binding	1 µM	58
